This is an account of results in ChEMBL document CHEMBL4359875, “Development of novel theranostic agents for in vivo amyloid imaging and protective effects on human neuroblastoma cells” (Eur J Med Chem, 2019).

Calls of active or inactive are those of the source. The rule behind the calls is not given here. A value given as a limit tells only on which side of the number the result lay.

A word on the Kd: it is the equilibrium constant for the complex coming apart.

Series [1] has as its target T1, Amyloid-beta precursor protein (Homo sapiens, UniProt P05067). In words: Binding affinity to amyloid beta 1 to 42 (unknown origin) in PBS buffer at pH 7.4 assessed as binding constant by fluorescence based assay. In outline: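 Synthetic Aβ1-42 aggregates in PBS. Kd from a saturation binding assay read by fluorescence. Triplicate, mean ± SD.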
The target of series [2] is Amyloid-beta precursor protein (Mus musculus) (UniProt P12023). The series can be described thus: Binding affinity to amyloid beta 1 to 42 in double transgenic C57BL/6 APPswe/PSEN1 mouse assessed as plaque formation in hippocampus region at 1 uM incubated for 5 mins by fluorescence microscopy. In outline:
(§1)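 Frozen brain sections from male APP/PS1 double transgenic mice and age-matched male C57BL/6 wild-type mice, both 10 months old. Sections were washed in PBS to remove OCT, then stained with 1 μM probe or ThT in 10% ethanol for 5 min at room temperature. They were washed twice with ethanol and PBS (0.1 M, pH 7.4) for 10 min. Cortex and hippocampus were imaged by fluorescence microscopy with GFP and Cy5 filter sets.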

The nature of series [3]: Stability in mouse plasma assessed as remaining compound at 50 uM incubated for 30 to 60 mins by HPLC analysis. It is filed as ADME, cell-free. The following applies: read-out: Stability. The gist of the method:
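Compound in ethanol (50 μM) added to plasma (1:9 by volume), with PBS as the standard. Incubated at 37 °C for 30 or 60 min. Mixture treated twice with acetonitrile and centrifuged. Supernatant analysed by HPLC on C18 with CH3CN/H2O 85:15 at 1 mL/min, 30 °C.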

Series [4] has as its target T1, Amyloid-beta precursor protein. The series can be described thus: Inhibition of amyloid beta 1 to 42 aggregation in human SH-SY5Y cells incubated for 48 hrs by fluorescence microscopy. In kind it is cell-based. In outline: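 SH-SY5Y seeded at 2000 cells/well with Aβ1-42 monomer (0.25 μM) alone or plus compound (0.05 or 0.5 μM), 48 h at 37 °C, 5% CO2. Controls got compound after the 2 days. Read as average pixel intensity of four random fields by fluorescence microscopy. Three independent experiments.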

Series [5] concerns the target Amyloid-beta precursor protein (Mus musculus) (UniProt P12023). In words: Binding affinity to amyloid beta 1 to 42 in C57BL/6 mouse brain hippocampus assessed as plague formation at 1 uM incubated for 5 mins by fluorescence microscopy. In outline:
as §1

A short description of series [6]: Photostability of compound. In kind it is physicochemical.
Series [7] deals with Amyloid-beta precursor protein (Mus musculus) (UniProt P12023). In words: Binding affinity to amyloid beta 1 to 42 in C57BL/6 mouse brain cortex assessed as plague formation at 1 uM incubated for 5 mins by fluorescence microscopy. In outline: as §1
Amyloid-beta precursor protein (Mus musculus), sequence (P12023 whole entry): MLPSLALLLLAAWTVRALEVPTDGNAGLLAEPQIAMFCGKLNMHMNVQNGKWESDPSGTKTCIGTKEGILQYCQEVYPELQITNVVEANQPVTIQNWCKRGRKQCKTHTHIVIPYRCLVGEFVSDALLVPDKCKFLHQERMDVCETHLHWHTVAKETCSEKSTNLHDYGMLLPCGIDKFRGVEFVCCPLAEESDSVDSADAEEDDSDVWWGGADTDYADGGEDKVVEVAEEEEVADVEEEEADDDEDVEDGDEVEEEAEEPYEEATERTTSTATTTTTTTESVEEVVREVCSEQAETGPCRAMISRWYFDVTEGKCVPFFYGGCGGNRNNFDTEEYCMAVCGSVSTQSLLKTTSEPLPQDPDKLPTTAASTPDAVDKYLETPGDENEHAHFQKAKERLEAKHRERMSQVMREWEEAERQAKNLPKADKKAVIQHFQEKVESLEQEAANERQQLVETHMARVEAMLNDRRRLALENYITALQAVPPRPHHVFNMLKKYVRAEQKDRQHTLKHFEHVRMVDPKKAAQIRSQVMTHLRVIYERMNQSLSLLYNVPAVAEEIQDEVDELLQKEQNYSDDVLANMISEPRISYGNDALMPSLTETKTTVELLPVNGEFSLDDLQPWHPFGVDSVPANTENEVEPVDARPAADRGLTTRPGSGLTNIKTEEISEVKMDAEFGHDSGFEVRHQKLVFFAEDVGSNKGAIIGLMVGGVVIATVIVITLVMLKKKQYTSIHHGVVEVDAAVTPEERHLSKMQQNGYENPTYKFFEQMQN
The test system of series [8] is Mus musculus. In words: In vivo binding affinity to amyloid beta 1 to 42 in APP/PS1 double transgenic C57BL/6 mouse brain assessed as amyloid-beta plaque-compound complex formation at 4 mg/kg, iv measured for 5 to 60 mins by NIR imaging analysis. In kind it is functional, organism-based. The gist of the method: (§2)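 Male APP/PS1 double-transgenic and age-matched wild-type C57BL/6 mice, 12 months old, shaved. Compound 4 mg/kg in 50 μl of 20% DMSO/80% propylene glycol given via tail vein. Mice kept under 2.5% isoflurane in oxygen. Head NIR fluorescence imaged before and at time points from 5 to 60 min after dosing.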

Another series concerns SH-SY5Y. The series can be described thus: Dark toxicity against human SH-SY5Y cells assessed as reduction in cell viability at 50 uM incubated for 24 hrs by MTT assay. It is filed as cell-based. In outline:
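SH-SY5Y seeded at 5000 cells/well and incubated overnight. Compound added at a range of concentrations for 24 h, run with or without light exposure. MTT (5 mg/mL) added for 4 h, then absorbance read at 570 nm.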

For series [9], the target named is T1, Amyloid-beta precursor protein. In words: Binding affinity to amyloid beta 1 to 42 (unknown origin) in PBS buffer at pH 7.4 assessed as increase in blue shift in maximum absorption at 0.2 uM by fluorescence based assay. The gist of the method: (§3)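 Fluorescence titration in PBS pH 7.4: probe 0.2 μM with stepwise addition of synthetic Aβ1-42 aggregates (0 to 10.0 μM). Emission maxima compared with probe alone in PBS.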

Series [10] deals with Mus musculus. The series can be described thus: In vivo binding affinity to amyloid beta 1 to 42 in C57BL/6 mouse brain assessed as amyloid-beta plaque-compound complex formation at 4 mg/kg, iv measured for 5 to 60 mins by NIR imaging analysis. It is filed as functional, organism-based. In outline:
as §2

Series [11] concerns the target Amyloid-beta precursor protein (Mus musculus) (UniProt P12023). In words: Binding affinity to amyloid beta 1 to 42 in double transgenic C57BL/6 APPswe/PSEN1 mouse assessed as plaque formation in cortex region at 1 uM incubated for 5 mins by fluorescence microscopy. In outline: as §1
Series [12] can be described thus: Metal chelating activity assessed as compound-Cu2+ complex formation at 20 uM by UV-visible spectroscopy. In outline: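 UV/Vis titration: compound 20 μM in water with CuSO4 added from 0 to 1000 μM. Spectrum recorded after each addition. Triplicate.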
Series [13] has as its target T1, Amyloid-beta precursor protein. In words: Inhibition of amyloid beta 1 to 42 (unknown origin)-induced ROS production in human SH-SY5Y cells at 1 and 5 uM incubated for 24 hrs by DCFH-DA staining based fluorescence assay. It is filed as cell-based. In outline: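 SH-SY5Y at 5000 cells/well, incubated overnight. Medium then replaced with Aβ1-42 (2 μM final) alone or with compound (1 and 5 μM) for 24 h at 37 °C, 5% CO2. DCFH-DA 10 μM added for 30 min at 37 °C, cells washed twice. Fluorescence read at ex/em 488/525 nm. Mean ± SD, Student's t test.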

The target is the same in series [14]. The series can be described thus: Inhibition of amyloid beta 1 to 42 (unknown origin)-induced cytotoxicity in human SH-SY5Y cells at 1 to 5 uM incubated for 24 hrs by MTT assay. It is filed as cell-based. The gist of the method: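 SH-SY5Y at 5000 cells/well, incubated overnight. Treated for 24 h with 5 μM Aβ1-42 monomer plus compound (1 or 5 μM). MTT (5 mg/mL) added for 4 h, absorbance read at 570 nm.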
On the technique in general: Tetrazolium dyes change colour on reduction, which living cells bring about.

Series [15] has the same target. The series can be described thus: Binding affinity to amyloid beta 1 to 42 (unknown origin) in PBS buffer at pH 7.4 assessed as increase in red shift in maximum absorption at 0.2 uM by fluorescence based assay. In outline:
as §3

T1 sequence (P05067 whole entry): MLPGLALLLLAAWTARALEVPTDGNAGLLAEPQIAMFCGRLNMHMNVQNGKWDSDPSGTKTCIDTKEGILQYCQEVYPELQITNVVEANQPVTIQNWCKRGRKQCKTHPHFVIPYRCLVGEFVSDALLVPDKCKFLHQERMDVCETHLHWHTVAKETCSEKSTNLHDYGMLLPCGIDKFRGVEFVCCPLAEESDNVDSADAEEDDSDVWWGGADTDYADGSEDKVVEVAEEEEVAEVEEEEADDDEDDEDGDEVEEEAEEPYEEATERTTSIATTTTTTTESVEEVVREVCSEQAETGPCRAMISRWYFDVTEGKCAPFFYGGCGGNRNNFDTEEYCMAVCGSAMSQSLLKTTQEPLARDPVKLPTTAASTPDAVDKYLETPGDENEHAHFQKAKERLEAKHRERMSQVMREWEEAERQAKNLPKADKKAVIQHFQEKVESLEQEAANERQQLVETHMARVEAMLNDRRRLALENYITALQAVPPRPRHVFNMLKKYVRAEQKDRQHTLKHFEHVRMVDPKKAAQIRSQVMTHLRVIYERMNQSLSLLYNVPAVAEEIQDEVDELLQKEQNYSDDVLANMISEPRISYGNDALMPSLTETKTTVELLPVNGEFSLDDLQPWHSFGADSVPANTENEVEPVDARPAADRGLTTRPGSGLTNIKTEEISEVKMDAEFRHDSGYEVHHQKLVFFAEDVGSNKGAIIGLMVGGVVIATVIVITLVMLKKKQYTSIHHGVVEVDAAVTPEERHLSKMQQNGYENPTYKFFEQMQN

Take `CN1c2ccccc2Sc2cc(/C=C3/SC(=S)N(CC(=O)OCC4COC(C)(C)O4)C3=O)ccc21` (stereo not drawn): the Kd in series [1] worked out at 24.5 nM. The outcome (in series [2]; with Mus musculus [8]; in series [11]) was Active. Moreover, in series [3], the remaining at 50 µM was above 96%. Moreover, the inhibition entry in series [4] is “Dose-dependent effect”. Moreover, the outcome (in [5]; in series [7]; in the series with Mus musculus [10]) was inactive. The Stability result in series [6] is given as “Stable”. Moreover, in the series with SH-SY5Y, the Activity result is reported as “Non-Toxic”. Besides, the fold change (FC) in series [9] worked out at 22.
Turning to `CN1c2ccccc2Sc2cc(/C=C3/SC(=S)N(CC(=O)N(CC(=O)O)CC(=O)O)C3=O)ccc21`, the Kd in [1] was 76.5 nM. The remaining at 50 µM in [3] is above 96%. Besides, the outcome in series [12], in series [13] and in series [14] was Active. Besides, in series [6], the Stability result was “Stable”. The Activity entry in the series on SH-SY5Y is “Non-Toxic”. Moreover, the fold change (FC) in [15] is 2.4.
For `CCOC(=O)CN(CC(=O)OCC)C(=O)CN1C(=O)/C(=C\c2ccc3c(c2)Sc2ccccc2N3C)SC1=S`, the Kd in series [1] was found to be 46.3 nM. Besides, in series [3], the remaining at 50 µM is above 96%. Moreover, in series [6], the Stability entry is given as “Stable”. The Activity entry with SH-SY5Y is on record as “Non-Toxic”. In addition, the fold change (FC) in [9] came out at 38.3.
`CN1c2ccccc2Sc2cc(/C=C3/SC(=S)N(CC(=O)OCC(O)CO)C3=O)ccc21` (stereo not drawn): the Kd in [1] is 34.9 nM. The remaining at 50 µM in [3] is above 96%. Also, the result in series [12], in series [13] and in series [14] was Active. For the same compound, in series [6], the Stability entry is “Stable”. Moreover, in the series with SH-SY5Y, the Activity result was “Non-Toxic”. Further, in series [9], the fold change (FC) was found to be 9.5.
